# Measured values as given in ChEMBL document CHEMBL1147705, “Imidazolylpyrimidine based CXCR2 chemokine receptor antagonists” (Bioorg Med Chem Lett, 2006).
# Legend:
# [1] = Oral bioavailability in rat at […], iv and po; assay type: ADME, organism-based; details: in vivo
# [2] = Stability in rat liver microsome at 10 uM after 30 min; assay type: ADME; details: liver microsomes, read-out: Stability
# In short: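 Compound at 10 µM incubated with rat liver microsomal enzyme (300 nM) for 30 min at 37 °C; percent of parent remaining after 30 min quantified by LC. Values are means of at least two experiments, standard deviation <±30%.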
# [3] = target: T1, C-X-C chemokine receptor type 2 (Homo sapiens, UniProt P25025); test: Binding affinity to human CXCR2 receptor transfected in CHO cell; assay type: cell-based
# T1 sequence (P25025 whole entry): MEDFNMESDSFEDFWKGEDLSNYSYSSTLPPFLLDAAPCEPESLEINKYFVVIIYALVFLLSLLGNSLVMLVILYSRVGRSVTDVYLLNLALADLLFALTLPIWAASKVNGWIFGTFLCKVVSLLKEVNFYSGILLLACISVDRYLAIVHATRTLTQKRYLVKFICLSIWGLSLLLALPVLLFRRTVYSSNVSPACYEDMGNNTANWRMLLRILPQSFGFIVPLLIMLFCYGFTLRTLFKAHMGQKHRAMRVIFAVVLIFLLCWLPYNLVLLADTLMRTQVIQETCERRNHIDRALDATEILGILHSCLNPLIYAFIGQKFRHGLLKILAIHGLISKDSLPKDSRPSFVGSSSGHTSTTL
# [4] = AUC (infinity) in dog at 4 umol/kg, po; assay type: ADME, organism-based, Canis lupus familiaris; design: dose 4 umol/kg, route oral, time infinity; details: plasma
# [5] = Oral bioavailability in dog at 2 umol/kg, iv and 4 umol/kg, po; assay type: ADME, organism-based, Canis lupus familiaris; details: in vivo
# [6] = Half life in rat at 4 umol/kg, iv and po; assay type: ADME, organism-based; details: in vivo
# In short: (§1)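 Rats (n = 3) dosed 4 µmol/kg by iv and po routes; plasma pharmacokinetic profile followed after each route to derive the parameters.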
# [7] = Cmax in dog at 4 umol/kg, po; assay type: ADME, organism-based, Canis lupus familiaris; design: dose 4 umol/kg, route oral; details: in vivo
# [8] = AUC (infinity) in rat at 4 umol/kg, po; assay type: ADME, organism-based; design: dose 4 umol/kg, route oral, time infinity; details: plasma; in short: as §1
# [9] = Clearance in dog at 2 umol/kg, iv and 4 umol/kg, po; assay type: ADME, organism-based, Canis lupus familiaris; details: in vivo
# [10] = Clearance in rat at 4 umol/kg, iv and po; assay type: ADME, organism-based; details: in vivo; in short: as §1
# [11] = Cmax in rat at 4 umol/kg, po; assay type: ADME, organism-based; design: dose 4 umol/kg, route oral; details: in vivo; in short: as §1
# [12] = Half life in dog at 2 umol/kg, iv and 4 umol/kg, po; assay type: ADME, organism-based, Canis lupus familiaris; details: in vivo
# [13] = Volume of distribution in dog at 2 umol/kg, iv and 4 umol/kg, po; assay type: ADME, organism-based, Canis lupus familiaris; details: in vivo, read-out: Vdss
# [14] = Volume of distribution in rat at 4 umol/kg, iv and po; assay type: ADME, organism-based; details: in vivo, read-out: Vdss; in short: as §1
SMILES,"remaining at 0.5 h, 10 µM [2]",Ki [3],other results
CCOCCCNC(=O)[C@H](CC(C)C)Nc1cc(CC)nc(-n2cnc(-c3ccc(OC(F)(F)F)cc3)c2)n1,77%,57 nM,bioavailability [1]: 18%
CCCCc1cc(N[C@@H](CC(C)C)C(=O)NCCCOCC)nc(-n2cnc(-c3ccc(OC(F)(F)F)cc3)c2)n1,66%,17 nM,bioavailability [1]: 7%
CCCCc1cc(N[C@@H](CC(C)C)C(=O)NCCCOCC)nc(-n2cnc(-c3ccccc3)c2)n1,2%,100 nM,
CCCCc1cc(N[C@@H](CC(C)C)C(=O)NCCCOCC)nc(-n2cnc(-c3ccc(C(F)(F)F)cc3)c2)n1,80%,14 nM,
CCCCc1cc(N[C@@H](CC(C)C)C(=O)NCCCOCC)nc(-n2ccnc2C)n1,27%,> 10000 nM,
CCCCc1cc(N[C@@H](CC(C)C)C(=O)NCCCOCC)nc(-n2cnc(C)c2)n1,25%,90 nM,
CCCCc1cc(N[C@@H](CC(C)C)C(=O)NCCCOCC)nc(-n2cnc(-c3ccc([N+](=O)[O-])cc3)c2)n1,48%,160 nM,
CCCCc1cc(N[C@@H](CC(C)C)C(=O)NCCCOCC)nc(-n2cnc(-c3ccc(C#N)cc3)c2)n1,50%,43 nM,
CCCCc1cc(N[C@@H](CC(C)C)C(=O)NCCCOCC)nc(-n2cnc(-c3ccc(N)cc3)c2)n1,,600 nM,
CCCCc1cc(N[C@@H](CC(C)C)C(=O)NCCCOCC)nc(-n2cncn2)n1,30%,> 10000 nM,
CCCCc1cc(N[C@@H](CC(C)C)C(=O)NCCCOCC)nc(-n2cnc(-c3ccc(Cl)cc3)c2)n1,54%,27 nM,
CCCCc1cc(N[C@@H](CC(C)C)C(=O)NCCCOCC)nc(-n2cnc(-c3ccc(F)cc3)c2)n1,20%,37 nM,
CCCCCCCCSc1cc(N[C@@H](CC(C)C)C(=O)NCCCOCC)nc(-n2ccnc2)n1,26%,60 nM,
CCCCc1cc(N[C@@H](CC(C)C)C(=O)NCCCOCC)nc(-n2cnc(-c3ccc(OC)cc3)c2)n1,30%,42 nM,
CCCc1cc(N[C@@H](CC(C)C)C(=O)NCCCOCC)nc(-n2cnc(-c3cccc(OC(F)(F)F)c3)c2)n1,55%,35 nM,bioavailability [1]: 7%
CCOCCCNC(=O)[C@H](CC(C)C)Nc1ccnc(-n2cnc(-c3ccc(OC(F)(F)F)cc3)c2)n1,5%,200 nM,bioavailability [1]: 4%
CCCCCCCCc1cc(N[C@@H](CC(C)C)C(=O)NCCCOCC)nc(-n2ccnc2)n1,36%,120 nM,
CCCCc1cc(N[C@@H](CC(C)C)C(=O)NCCCOCC)nc(-c2ccncc2)n1,52%,> 5000 nM,
CCOCCCNC(=O)[C@H](CC(C)C)Nc1cc(C(C)(C)C)nc(-n2ccnc2)n1,83%,6000 nM,
CCCc1cc(N[C@@H](CC(C)C)C(=O)NCCCOCC)nc(-n2cnc(-c3ccccc3OC(F)(F)F)c2)n1,13%,50 nM,bioavailability [1]: 5%
CCCCCCc1cc(N[C@@H](CC(C)C)C(=O)NCCCOCC)nc(-n2ccnc2)n1,50%,290 nM,
CCOCCCNC(=O)[C@H](CC(C)C)Nc1cc(C)nc(-n2cnc(-c3ccc(OC(F)(F)F)cc3)c2)n1,67%,44 nM,bioavailability [1]: 22%
CCCc1cc(N[C@@H](CC(C)C)C(=O)NCCCOCC)nc(-n2cnc(-c3ccc(OC(F)(F)F)cc3)c2)n1,74%,25 nM,AUC(0-inf) [4]: 1.39 µM·h; bioavailability [5]: 25%; bioavailability [1]: 33%; half-life [6]: 2.7 h; Cmax [7]: 300 nM; AUC(0-inf) [8]: 2.43 µM·h; clearance [9]: 12.1 mL/min/kg; clearance [10]: 9.83 mL/min/kg; Cmax [11]: 660 nM; half-life [12]: 1.1 h; Vd [13]: 2.79 L/kg; Vd [14]: 1.99 L/kg
CCCCc1cc(N[C@@H](CC(C)C)C(=O)NCCCOCC)nc(-n2cnc(-c3ccc(C)cc3)c2)n1,35%,40 nM,
CCCCc1cc(N[C@@H](CC(C)C)C(=O)NCCCOCC)nc(-n2cnc(C(C)(C)C)c2)n1,13%,85 nM,
CCCCc1cc(N[C@@H](CC(C)C)C(=O)NCCCOCC)nc(-n2ccnc2)n1,68%,1700 nM,
CCCCc1cc(N[C@@H](CC(C)C)C(=O)NCCCOCC)nc(-n2cnc(-c3ccc(O)cc3)c2)n1,65%,32 nM,
CCCCc1cc(N[C@@H](CC(C)C)C(=O)NCCCOCC)nc(-c2cccnc2)n1,36%,750 nM,
